In ChEMBL document CHEMBL3808334, “Synthesis and in vitro evaluation of novel triazine analogues as anticancer agents and their interaction studies with bovine serum albumin” (Eur J Med Chem, 2016):

What was measured:
Assay type in all cases: functional
[1] = system: NCI-H460; experiment: Growth inhibition of human NCI-H460 cells assessed as cell growth at 10^-5 M incubated for 48 hrs by sulforhodamine B assay; conditions: NCI-H460, 48 h, read-out: Activity
[2] = system: KM12; experiment: Growth inhibition of human KM12 cells assessed as cell growth at 10^-8 M incubated for 48 hrs by sulforhodamine B assay; conditions: KM12, 48 h, read-out: Activity
[3] = Growth inhibition of human SW620 cells assessed as cell growth at 10^-5 M incubated for 48 hrs by sulforhodamine B assay; conditions: SW-620, 48 h, read-out: Activity
[4] = Growth inhibition of human PC3 cells assessed as cell growth at 10^-8 M incubated for 48 hrs by sulforhodamine B assay; conditions: PC-3, 48 h, read-out: Activity
[5] = system: U-251; experiment: Growth inhibition of human U251 cells assessed as cell growth at 10^-6 M incubated for 48 hrs by sulforhodamine B assay; conditions: U-251, 48 h, read-out: Activity
[6] = Growth inhibition of human SF268 cells assessed as cell growth at 10^-5 M incubated for 48 hrs by sulforhodamine B assay; conditions: SF-268, 48 h, read-out: Activity
[7] = system: K562; experiment: Growth inhibition of human K562 cells assessed as cell growth at 10^-4 M incubated for 48 hrs by sulforhodamine B assay; conditions: K562, 48 h, read-out: Activity
[8] = system: U-251; experiment: Growth inhibition of human U251 cells assessed as cell growth at 10^-4 M incubated for 48 hrs by sulforhodamine B assay; conditions: U-251, 48 h, read-out: Activity
[9] = Growth inhibition of human SKOV3 cells assessed as cell growth at 10^-7 M incubated for 48 hrs by sulforhodamine B assay; conditions: SK-OV-3, 48 h, read-out: Activity
[10] = Growth inhibition of human SF295 cells assessed as cell growth at 10 uM incubated for 48 hrs by sulforhodamine B assay; conditions: SF-295, 48 h, read-out: Activity
[11] = Growth inhibition of human SF295 cells assessed as cell growth at 10^-4 M incubated for 48 hrs by sulforhodamine B assay; conditions: SF-295, 48 h, read-out: Activity
[12] = system: ACHN; experiment: Growth inhibition of human ACHN cells assessed as cell growth at 10^-7 M incubated for 48 hrs by sulforhodamine B assay; conditions: read-out: Activity
Method in brief: (§1)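 Five-dose assay: five concentrations from 10-fold or ½-log serial dilutions. Cells are plated at 5,000–40,000 per well according to doubling time, grown 24 h, then exposed 48 h at 37 °C, 5% CO₂. Fixed with cold 50% TCA (final addition) for 60 min at 4 °C and stained with 0.4% SRB in 1% acetic acid. Bound dye is solubilized in 10 mM Tris base and read at 515 nm. GI₅₀ is where [(Ti−Tz)/(C−Tz)]×100 = 50, with a time-zero plate as Tz.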

[13] = system: M14; experiment: Growth inhibition of human M14 cells assessed as cell growth at 10^-5 M incubated for 48 hrs by sulforhodamine B assay; conditions: M14, 48 h, read-out: Activity
[14] = Growth inhibition of human HOP62 cells assessed as cell growth at 10^-8 M incubated for 48 hrs by sulforhodamine B assay; conditions: HOP-62, 48 h, read-out: Activity
[15] = system: NCI-H322M; experiment: Growth inhibition of human NCI-H322M cells incubated for 48 hrs by sulforhodamine B assay
Method in brief: (§2)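 Cells were plated at 5,000–40,000 per well according to doubling time and preincubated 24 h at 37 °C in 5% CO2; time-zero plates were then TCA-fixed. Five concentrations (10-fold or ½-log dilutions, DMSO stock) were incubated 48 h. Cells were TCA-fixed, stained with 0.4% SRB and read at 515 nm. GI50 was taken where [(Ti−Tz)/(C−Tz)]×100 = 50.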

[16] = Growth inhibition of human UACC62 cells assessed as cell growth at 10^-8 M incubated for 48 hrs by sulforhodamine B assay; conditions: UACC-62, 48 h, read-out: Activity
[17] = Growth inhibition of human RXF393 cells assessed as cell growth at 10^-5 M incubated for 48 hrs by sulforhodamine B assay; conditions: RXF 393, 48 h, read-out: Activity
[18] = Growth inhibition of human BT549 cells assessed as cell growth at 10^-7 M incubated for 48 hrs by sulforhodamine B assay; conditions: BT-549, 48 h, read-out: Activity; method in brief: as §1
[19] = Growth inhibition of human SF539 cells assessed as cell growth at 10^-8 M incubated for 48 hrs by sulforhodamine B assay; conditions: SF-539, 48 h, read-out: Activity
[20] = Growth inhibition of human melanoma cells incubated for 48 hrs by sulforhodamine B assay; conditions: Melanoma cell
[21] = system: SR; experiment: Growth inhibition of human SR cells assessed as cell growth at 10^-5 M incubated for 48 hrs by sulforhodamine B assay; conditions: read-out: Activity
[22] = Growth inhibition of human OVCAR5 cells assessed as cell growth at 10^-8 M incubated for 48 hrs by sulforhodamine B assay; conditions: OVCAR-5, 48 h, read-out: Activity
[23] = Growth inhibition of human Caki1 cells assessed as cell growth at 10^-6 M incubated for 48 hrs by sulforhodamine B assay; conditions: CAKI-1, 48 h, read-out: Activity
Method in brief: (§3)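 Cells seeded at 5,000–40,000/well according to doubling time and preincubated 24 h at 37 °C, 5% CO2. Time-zero plates were TCA-fixed. DMSO concentrate was diluted in medium with 50 µg/ml gentamicin to give five concentrations (10-fold or ½ log steps), then exposed 48 h. Cells were TCA-fixed, stained with 0.4% SRB and read at 515 nm. Percent growth was taken against time-zero and control; GI50, TGI and LC50 derived.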

[24] = Growth inhibition of human HCC2998 cells incubated for 48 hrs by sulforhodamine B assay; conditions: HCC 2998, 48 h; method in brief: as §3
[25] = Growth inhibition of human TK10 cells incubated for 48 hrs by sulforhodamine B assay; conditions: TK-10, 48 h; method in brief: as §2
[26] = Growth inhibition of human UO31 cells assessed as cell growth at 10^-5 M incubated for 48 hrs by sulforhodamine B assay; conditions: UO-31, 48 h, read-out: Activity
[27] = Growth inhibition of human OVCAR5 cells assessed as cell growth at 10^-5 M incubated for 48 hrs by sulforhodamine B assay; conditions: OVCAR-5, 48 h, read-out: Activity
[28] = Growth inhibition of human HCT15 cells assessed as cell growth at 10^-4 M incubated for 48 hrs by sulforhodamine B assay; conditions: HCT-15, 48 h, read-out: Activity; method in brief: as §3
[29] = Growth inhibition of human RPMI8226 cells assessed as cell growth at 10^-5 M incubated for 48 hrs by sulforhodamine B assay; conditions: RPMI-8226, 48 h, read-out: Activity
[30] = read-out: LC50 (the source's name)
[31] = read-out: pLC50 (the source's name) (converted)

## c1ccc(-c2nc(Nc3ccc(-c4nc5ccccc5[nH]4)cc3)nc(N3CCOCC3)n2)cc1
[1]
  growth at 10 µM: -70%
[2]
  growth at 0.01 µM: 98%
[3]
  growth at 10 µM: -77%
[4]
  growth at 0.01 µM: 99%
[5]
  growth at 1 µM: 28%
[6]
  growth at 10 µM: -83%
[7]
  growth at 100 µM: -55%
[8]
  growth at 100 µM: -69%
[9]
  growth at 0.1 µM: 104%
[10]
  growth at 10 µM: -76.4%
[11]
  growth at 100 µM: -71%
[12]
  growth at 0.1 µM: 92%
[13]
  growth at 10 µM: -80%
[14]
  growth at 0.01 µM: 92%
[15]; read-out: GI50
  GI50: 1.65 µM
[15]; [30]
  CC50: 6.67 µM
[15]; read-out: TGI
  TGI: 3.31 µM
[15]; read-out: pGI50 (converted)
  GI50: 1.66 µM
[15]; [31]
  CC50: 6.61 µM
[15]; read-out: pTGI (converted)
  TGI: 3.31 µM
[16]
  growth at 0.01 µM: 94%
[17]
  growth at 10 µM: -63%
[18]
  growth at 0.1 µM: 100%
[19]
  growth at 0.01 µM: 98%
[20]
  GI50: 1.56 µM
  TGI: 3.18 µM
[20]; [30]
  CC50: 6.52 µM
[21]
  growth at 10 µM: -26%
[22]
  growth at 0.01 µM: 90%
[23]
  growth at 1 µM: 68%
[24]; read-out: GI50
  GI50: 1.9 µM
[24]; read-out: TGI
  TGI: 3.99 µM
[24]; read-out: pGI50 (converted)
  GI50: 1.91 µM
[24]; read-out: pTGI (converted)
  TGI: 3.98 µM
[25]; read-out: GI50
  GI50: 2.15 µM
[25]; [30]
  CC50: 6.58 µM
[25]; read-out: TGI
  TGI: 3.76 µM
[25]; read-out: pGI50 (converted)
  GI50: 2.14 µM
[25]; [31]
  CC50: 6.61 µM
[25]; read-out: pTGI (converted)
  TGI: 3.8 µM
[26]
  growth at 10 µM: -78%
[27]
  growth at 10 µM: -73%
[28]
  growth at 100 µM: -49%
[29]
  growth at 10 µM: -32%
